Results as given in ChEMBL document CHEMBL3526138, “Excretion and metabolism of milnacipran in humans after oral administration of milnacipran hydrochloride” (Drug Metab Dispos, 2012).

Assays:
Plasma = experiment: Drug recovery in human plasma at 100 mg, po by HPLC analysis; assay type: ADME, organism-based; settings: in vivo
Outline: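 Pooled plasma extracted for metabolite profiling; recovery of radioactivity through sample processing and through Phenyl-Hexyl HPLC column (0.5-min fractions counted by LSC) expressed as % of plasma or sample radioactivity.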

[1] = Drug excretion in human urine at 100 mg, po up to 24 hrs by liquid scintillation counting analysis; assay type: ADME, organism-based; settings: in vivo
Outline: (§1)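 Urine pooled at 0-4, 4-8, 8-12, 12-24 h, then daily intervals to 120 h after single oral 100 mg [14C] milnacipran hydrochloride; frozen -80°C and counted by LSC. Excreted amount = concentration × volume, given as % of dosed radioactivity, summed cumulatively per subject.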

[2] = Drug excretion in mouse urine at 100 mg/kg, po; assay type: ADME, organism-based; design: dose 100 mg/kg, route oral; settings: read-out: Drug excretion
Homo sapiens [3] = experiment: Total drug excretion in human at 100 mg, po up to 144 hrs by liquid scintillation counting analysis; assay type: ADME, organism-based; settings: in vivo
[4] = Drug excretion in human feces at 100 mg, po up to 72 hrs by liquid scintillation counting analysis; assay type: ADME, organism-based; settings: in vivo
Outline: (§2)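 Feces pooled into 24-h collections to 120 h after oral 100 mg [14C] dose, frozen -80°C, homogenised in water. Triplicate weighed aliquots combusted in sample oxidizer, counted by LSC 5 min. Excreted amount = concentration × sample weight, expressed as % of dosed radioactivity and summed cumulatively per subject.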

[5] = Drug excretion in human urine at 100 mg, po up to 12 hrs by liquid scintillation counting analysis; assay type: ADME, organism-based; settings: in vivo; outline: as §1
[6] = Drug excretion in human urine at 100 mg, po up to 144 hrs by liquid scintillation counting analysis; assay type: ADME, organism-based; settings: in vivo
[7] = Drug excretion in human feces at 100 mg, po up to 48 hrs by liquid scintillation counting analysis; assay type: ADME, organism-based; settings: in vivo; outline: as §2
Homo sapiens [8] = experiment: Total drug excretion in human at 100 mg, po up to 8 hrs by liquid scintillation counting analysis; assay type: ADME, organism-based; settings: in vivo
Outline: (§3)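 Mass balance after single oral 100 mg [14C] dose to healthy males: cumulative urinary plus fecal radioactivity (LSC; feces combusted first) as % of dose per subject, urine and feces collected in timed intervals to 120 h.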

Homo sapiens [9] = experiment: Total drug excretion in human at 100 mg, po up to 120 hrs by liquid scintillation counting analysis; assay type: ADME, organism-based; settings: in vivo; outline: as §3
Homo sapiens [10] = experiment: Total drug excretion in human at 100 mg, po up to 72 hrs by liquid scintillation counting analysis; assay type: ADME, organism-based; settings: in vivo; outline: as §3
[11] = Drug excretion in human urine at 100 mg, po up to 48 hrs by liquid scintillation counting analysis; assay type: ADME, organism-based; settings: in vivo; outline: as §1
[12] = Drug excretion in human feces at 100 mg, po up to 120 hrs by liquid scintillation counting analysis; assay type: ADME, organism-based; settings: in vivo; outline: as §2
Homo sapiens [13] = experiment: Total drug excretion in human at 100 mg, po up to 24 hrs by liquid scintillation counting analysis; assay type: ADME, organism-based; settings: in vivo; outline: as §3
Homo sapiens [14] = experiment: Total drug excretion in human at 100 mg, po up to 48 hrs by liquid scintillation counting analysis; assay type: ADME, organism-based; settings: in vivo; outline: as §3
[15] = Drug excretion in human feces at 100 mg, po up to 144 hrs by liquid scintillation counting analysis; assay type: ADME, organism-based; settings: in vivo
Homo sapiens [16] = experiment: AUC (0 to infinity) in human assessed as radioactivity at 100 mg, po by liquid scintillation counting analysis; assay type: ADME, organism-based, Plasma; design: dose 100 mg, route oral, time infinity; settings: in vivo
Outline: (§4)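 Healthy males given single oral [14C] milnacipran hydrochloride (100 μCi; 1 μCi/mg) after breakfast. Blood drawn into chilled K3EDTA tubes pre-dose to 120 h, plasma spun ≥2,500 g 10 min 4°C and frozen -80°C. Radioactivity counted by LSC for 5 min, converted to ng equivalent/mL via specific activity. Parameters by non-compartmental analysis; subjects without emesis.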

[17] = Drug excretion in human urine at 100 mg, po up to 72 hrs by liquid scintillation counting analysis; assay type: ADME, organism-based; settings: in vivo; outline: as §1
[18] = Drug excretion in human urine at 100 mg, po up to 8 hrs by liquid scintillation counting analysis; assay type: ADME, organism-based; settings: in vivo; outline: as §1
Homo sapiens [19] = experiment: Total drug excretion in human at 100 mg, po up to 96 hrs by liquid scintillation counting analysis; assay type: ADME, organism-based; settings: in vivo; outline: as §3
Homo sapiens [20] = experiment: Tmax in human assessed as radioactivity at 100 mg, po by liquid scintillation counting analysis; assay type: ADME, organism-based; settings: in vivo; outline: as §4
Homo sapiens [21] = experiment: Total drug excretion in human at 100 mg, po up to 12 hrs by liquid scintillation counting analysis; assay type: ADME, organism-based; settings: in vivo; outline: as §3
[22] = Drug excretion in human feces at 100 mg, po up to 24 hrs by liquid scintillation counting analysis; assay type: ADME, organism-based; settings: in vivo; outline: as §2
Homo sapiens [23] = experiment: AUC (0 to t) in human assessed as radioactivity at 100 mg, po by liquid scintillation counting analysis; assay type: ADME, organism-based, Plasma; settings: in vivo; outline: as §4
Homo sapiens [24] = experiment: Total drug excretion in human at 100 mg, po up to 4 hrs by liquid scintillation counting analysis; assay type: ADME, organism-based; settings: in vivo; outline: as §3
[25] = Drug excretion in human feces at 100 mg, po up to 96 hrs by liquid scintillation counting analysis; assay type: ADME, organism-based; settings: in vivo; outline: as §2
Homo sapiens [26] = experiment: Half life in human assessed as radioactivity at 100 mg, po by liquid scintillation counting analysis; assay type: ADME, organism-based; settings: in vivo; outline: as §4
[27] = Drug excretion in rat urine at 100 mg/kg, po; assay type: ADME, organism-based; design: dose 100 mg/kg, route oral; settings: read-out: Drug excretion
Homo sapiens [28] = experiment: Cmax in human assessed as radioactivity at 100 mg, po by liquid scintillation counting analysis; assay type: ADME, organism-based; design: dose 100 mg, route oral; settings: in vivo; outline: as §4
[29] = Drug excretion in human urine at 100 mg, po up to 4 hrs by liquid scintillation counting analysis; assay type: ADME, organism-based; settings: in vivo; outline: as §1
[30] = Drug excretion in human urine at 100 mg, po up to 96 hrs by liquid scintillation counting analysis; assay type: ADME, organism-based; settings: in vivo; outline: as §1
[31] = Drug excretion in human urine at 100 mg, po up to 120 hrs by liquid scintillation counting analysis; assay type: ADME, organism-based; settings: in vivo; outline: as §1
[32] = Drug excretion in monkey urine at 60 mg/kg, po; assay type: ADME, organism-based, Macaca mulatta; design: dose 60 mg/kg, route oral; settings: rhesus monkey, read-out: Drug excretion

Work on `CCN(CC)[14C](=O)C1(c2ccccc2)CC1CN.Cl` (stereo not drawn) yielded a Drug recovery (Plasma) of 99.1%, a Drug excretion [1] of 79.4% and a dose excreted [2] of 63%. For the same molecule, the Drug excretion (Homo sapiens [3]) was 96.9%, the Drug excretion [4] was 3.27% and the Drug excretion [5] was 60.8%. For the same molecule, the Drug excretion [6] was 93.3%, the Drug excretion [7] was 2.83% and the Drug excretion (Homo sapiens [8]) was 48.5%. For the same molecule, the Drug excretion (Homo sapiens [9]) was 96.8%, the Drug excretion (Homo sapiens [10]) was 95.4% and the Drug excretion [11] was 89.3%. The Drug excretion [12] was 3.65%, the Drug excretion (Homo sapiens [13]) was 79.6% and the Drug excretion (Homo sapiens [14]) was 92.2%. It also gave a Drug excretion [15] of 3.65%, an AUC (Homo sapiens [16]) of 7325.3 ng.Eq.hr/ml and a Drug excretion [17] of 92.1%. It also gave a Drug excretion [18] of 48.5%, a Drug excretion (Homo sapiens [19]) of 96.5% and a Tmax (Homo sapiens [20]) of 4.3 h. The Drug excretion (Homo sapiens [21]) was 60.8%, the Drug excretion [22] was 0.407% and the AUCt (Homo sapiens [23]) was 6446.3 ng.Eq.hr/ml. The Drug excretion (Homo sapiens [24]) was 24.8%, the Drug excretion [25] was 3.62% and the t1/2 (Homo sapiens [26]) was 7.7 h. The dose excreted [27] was 63%, the Cmax (Homo sapiens [28]) was 679 ng.Eq/ml and the Drug excretion [29] was 24.8%. The Drug excretion [30] was 92.8%, the Drug excretion [31] was 93.1% and the dose excreted [32] was 40%.
